Converted amounts (≈) assume the structure as drawn.

Broadly, the MIC is the lowest concentration found to suppress growth. Read a high MIC as weaker potency.

What all share (type): functional
Experiment [1] has as its system Escherichia coli. Briefly: Bactericidal activity against Escherichia coli K-12 DM4100 after 2 hrs in presence of protein synthesis inhibitor chloramphenicol treated 10 mins before compound challenge. The procedure, abridged: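 Midlog E. coli grown aerobically at 37°C in LB. Chloramphenicol added to 20 μg/ml 10 min before quinolone, then 2 h further incubation. Cells diluted in growth medium and plated on drug-free agar, then incubated overnight at 37°C for CFU counts. Percent survival is relative to CFU at quinolone addition.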

Experiment [2] concerns Escherichia coli. The experiment in a line: Bacteriostatic activity against Escherichia coli K-12 DM4100. The procedure, abridged: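 MIC by broth dilution: E. coli K-12 DM4100 at 10^4 to 10^5 cells/ml in LB liquid medium with serial 2-fold dilutions of quinolone, incubated at 37°C. Drug stock dilutions made in sterile distilled water.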
In experiment [3] the test system is Escherichia coli. The experiment in a line: Ratio of LD99 for Escherichia coli K-12 DM4100 to MIC for Escherichia coli K-12 DM4100. The procedure, abridged:
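MIC: 10^4 to 10^5 cells/ml incubated at 37°C in LB broth with serial 2-fold quinolone dilutions. Lethality: midlog cultures grown aerobically at 37°C and exposed to quinolone for 2 h, then plated on drug-free agar overnight for CFU. Survival is expressed as percent of CFU at drug addition.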

`C[C@H]1COc2c(C3(N)CC3)c(F)cc3c(=O)c(C(=O)O)cn1c23` [PAZUFLOXACIN]: in the experiment with Escherichia coli [1], the LD99 came out at 0.08 µg/mL. The same compound had an MIC against Escherichia coli [2] of 0.02 µg/mL (≈ 0.0628 µM). Further, the Ratio in the experiment on Escherichia coli [3] is on record as 4.
On to `COc1c(N2C[C@@H]3CCCN[C@@H]3C2)c(F)cc2c(=O)c(C(=O)O)cn(C3CC3)c12` [MOXIFLOXACIN], for which, in the experiment on Escherichia coli [1], the LD99 is 0.5 µg/mL. The compound also displayed an MIC against Escherichia coli [2] of 0.125 µg/mL (≈ 0.311 µM). For the same compound, the Ratio in the experiment on Escherichia coli [3] came to 4.
As for `CN1CCN(c2c(F)cc3c(=O)c(C(=O)O)cn4c3c2OCN4C)CC1` [MARBOFLOXACIN], the LD99 with Escherichia coli [1] came out at 0.06 µg/mL. In the experiment on Escherichia coli [2], this compound returned an MIC of 0.02 µg/mL (≈ 0.0552 µM). Also, the Ratio with Escherichia coli [3] was 3.
Regarding `COc1c(N2CCN(C)CC2)c(F)cc2c(=O)c(C(=O)O)cn(C3CC3)c12`, the LD99 in the experiment on Escherichia coli [1] turned out to be 0.2 µg/mL. In the experiment on Escherichia coli [2], inhibition of growth (MIC) required 0.062 µg/mL (≈ 0.165 µM). The Ratio in the experiment on Escherichia coli [3] was found to be 3.2.
Turning to `C[C@H]1COc2c(N3CCNCC3)c(F)cc3c(=O)c(C(=O)O)cn1c23` [N-DESMETHYL LEVOFLOXACIN], the LD99 with Escherichia coli [1] worked out at 1.2 µg/mL. This compound showed an MIC with Escherichia coli [2] of 1 µg/mL (≈ 2.88 µM). The Ratio in the experiment with Escherichia coli [3] came to 1.2.
Taken in the same sequence, the figures for `CCN1CCN(c2c(F)cc3c(=O)c(C(=O)O)cn(C4CC4)c3c2OC)CC1` were 0.14 µg/mL, 0.1 µg/mL (≈ 0.257 µM) and 1.4.
On to `COc1c(N2CCNC(C)C2)c(F)cc2c(=O)c(C(=O)O)cn(C3CC3)c12` (stereo not given) [GATIFLOXACIN], for which the LD99 in the experiment on Escherichia coli [1] is 0.2 µg/mL. The same compound showed a minimal inhibitory concentration (MIC) against Escherichia coli [2] of 0.04 µg/mL (≈ 0.107 µM). Further, the Ratio in the experiment on Escherichia coli [3] is recorded as 5.
Regarding `CC1CN(c2c(F)cc3c(=O)c(C(=O)O)cn4c3c2OC[C@@H]4C)CCN1` (stereo not given in full), the LD99 in the experiment on Escherichia coli [1] came out at 0.74 µg/mL. The same compound displayed an MIC with Escherichia coli [2] of 0.31 µg/mL (≈ 0.858 µM). For the same compound, the Ratio with Escherichia coli [3] was determined as 2.4.
As for `CCC1CN(c2c(F)cc3c(=O)c(C(=O)O)cn4c3c2OC[C@@H]4C)CCN1` (stereo not given in full), the LD99 in the experiment on Escherichia coli [1] is 0.5 µg/mL. In the experiment with Escherichia coli [2], this compound registered an MIC of 0.25 µg/mL (≈ 0.666 µM). Further, in the experiment on Escherichia coli [3], the Ratio turned out to be 2.
For the compound `COc1c(N2CCNCC2)c(F)cc2c(=O)c(C(=O)O)cn(C3CC3)c12`, the LD99 in the experiment on Escherichia coli [1] was 0.04 µg/mL. Moreover, the MIC in the experiment on Escherichia coli [2] turned out to be 0.031 µg/mL (≈ 0.0858 µM). For the same compound, the Ratio in the experiment on Escherichia coli [3] turned out to be 1.3.
Regarding `CN1CCN(c2c(F)cc3c(=O)c(C(=O)O)cn4c3c2SCC4)CC1` [RUFLOXACIN], in the experiment with Escherichia coli [1], the LD99 came out at 7 µg/mL. This compound also came in with an MIC against Escherichia coli [2] of 1 µg/mL (≈ 2.75 µM). Further, in the experiment with Escherichia coli [3], the Ratio was 7.
`CCN1CCN(c2c(F)cc3c(=O)c(C(=O)O)cn4c3c2OC[C@@H]4C)CC1`: in the experiment on Escherichia coli [1], the LD99 turned out to be 1.5 µg/mL. It took 0.75 µg/mL (≈ 2 µM) to inhibit growth with Escherichia coli [2] (MIC). Moreover, the Ratio with Escherichia coli [3] was 2.
On to `C[C@H]1COc2c(N3C[C@@H]4CCCN[C@@H]4C3)c(F)cc3c(=O)c(C(=O)O)cn1c23`, for which, in the experiment with Escherichia coli [1], the LD99 turned out to be 0.25 µg/mL. In the experiment with Escherichia coli [2], the MIC was 0.125 µg/mL (≈ 0.323 µM). Besides, the Ratio in the experiment with Escherichia coli [3] was 2.
In the same order, the values of `C[C@H]1COc2c(N3CCN(C)CC3)c(F)cc3c(=O)c(C(=O)O)cn1c23.C[C@H]1COc2c(N3CCN(C)CC3)c(F)cc3c(=O)c(C(=O)O)cn1c23.O` [LEVOFLOXACIN] are 0.8 µg/mL, 0.2 µg/mL and 4.
Take `CCC1CN(c2c(F)cc3c(=O)c(C(=O)O)cn(C4CC4)c3c2OC)CCN1` (stereo not given): the LD99 with Escherichia coli [1] was 0.8 µg/mL. This compound also showed an MIC in the experiment with Escherichia coli [2] of 0.16 µg/mL (≈ 0.411 µM). Moreover, in the experiment on Escherichia coli [3], the Ratio was 5.

These data come from ChEMBL document CHEMBL1687807, “Effect of N-1/c-8 ring fusion and C-7 ring structure on fluoroquinolone lethality” (2010).
